Results on two compounds are retold here after ChEMBL document CHEMBL4007417, “Target Elucidation by Cocrystal Structures of NADH-Ubiquinone Oxidoreductase of Plasmodium falciparum (PfNDH2) with Small Molecule To Eliminate Drug-Resistant Malaria” (J Med Chem, 2017).

Broadly, the EC50 is the concentration at which the effect is half-maximal. Higher therefore signals a need for much substance. Usually IC50 stands for the point on the concentration scale where inhibition reaches its midpoint. Higher therefore signals weaker potency. For orientation: Kd means the constant that tells how readily two partners part at equilibrium.

Molecules are shown by their SMILES. Activity calls are given as the source filed them. The rule behind the calls is not given here.

Experiment [1] relates to Plasmodium falciparum. The experiment can be described thus: Antimalarial activity against chloroquine/quinine/sulfadoxine-pyrimethamine/amodiaquine-resistant asexual blood stage Plasmodium falciparum Dd2 after 72 hrs by SYBR green-based fluorometric analysis. Particulars: Dd2, 72 h. Format: functional. The method in brief:
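Mid-ring-stage cultures (~6-10 h post-invasion) at 1% parasitemia and 2% hematocrit, in triplicate. Twofold serial dilutions from a top concentration of 100 nM. Incubated 72 h at 37 °C under 5% CO2/5% O2/90% N2. Lysis buffer containing 5×SYBR Green I added, 20 min in the dark, fluorescence read at ex 485/em 538 nm. EC50 derived.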

Experiment [2] deals with Plasmodium yoelii. Briefly: Antimalarial activity against Plasmodium yoelii YM infected in BALB/c mouse assessed as parasite growth inhibition at 30 mg/kg, sc administered QD for 4 days starting at 96 hrs post infection by Giemsa-staining based microscopic analysis. Particulars: read-out: GI. The experiment is classed as functional. Summed up:
(§1)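 P. yoelii-infected mice, n=3 per group. Subcutaneous injection once daily for 4 days starting at 96 h post infection. Parasitemia followed on blood-smear microscopy, with inhibition measured at 24 h post treatment. Cure time taken as the minimum period to cure all mice; survival recorded at 40 days. DMSO controls included.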

Experiment [3] concerns Plasmodium yoelii. Briefly: Antimalarial activity against Plasmodium yoelii YM infected in BALB/c mouse assessed as time duration for parasite cure at 30 mg/kg, sc administered QD for 4 days starting at 96 hrs post infection by Giemsa-staining based microscopic analysis. The experiment is classed as functional. The method in brief: as §1
For experiment [4], the system named is Plasmodium yoelii. Briefly: Antimalarial activity against Plasmodium yoelii YM infected in BALB/c mouse assessed as parasite cure level at 10 mg/kg, ip administered on days 1 post infection by Giemsa-stained microscopic analysis. Format: functional, organism-based. Summed up: (§2)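 Mice (groups of three) inoculated with 1×10^6 P. yoelii parasites. Single intraperitoneal dose of 10, 30 or 90 mg/kg given 24 h after inoculation. DMSO-only untreated group included. Outcome followed by blood-smear microscopy for cure, with survival scored at 40 days post infection.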

Experiment [5] concerns Plasmodium yoelii. The experiment can be described thus: Antimalarial activity against Plasmodium yoelii YM infected in BALB/c mouse assessed reduction in parasitemia at 30 mg/kg/day, sc for 4 days by Giemsa-staining based microscopic analysis. The experiment is classed as functional, organism-based. Summed up:
as §1

The subject of experiment [6] is Plasmodium yoelii. The experiment can be described thus: Antimalarial activity against Plasmodium yoelii YM infected in BALB/c mouse assessed reduction in parasitemia at 10 mg/kg/day, sc for 4 days by Giemsa-staining based microscopic analysis. Format: functional, organism-based. The method in brief:
as §1

Experiment [7] in a line: Inhibition of Plasmodium falciparum NDH2 N92R/S497R double mutant expressed in Escherichia coli DH5alpha competent cells using NADH and ubiquinone-1 as substrate by spectrophotometric analysis. Summed up:
(§3)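 Recombinant PfNDH2 point or double mutants assayed spectrophotometrically at 25 °C. Buffer: 50 mM MOPS pH 7.0, 150 mM NaCl, 1 mM EDTA, 0.01% Triton X-100. Substrates 50 µM NADH and 30 µM ubiquinone-1, with 0.5 nM enzyme and selected inhibitor concentrations.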

A short description of experiment [8]: Inhibition of Plasmodium falciparum wild type NDH2 expressed in Escherichia coli BL21 using NADH and ubiquinone-1 as substrate by spectrophotometric analysis. The method in brief:
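Recombinant PfNDH2 activity measured spectrophotometrically at 25 °C. Buffer: 50 mM MOPS pH 7.0, 150 mM NaCl, 1 mM EDTA, 0.01% Triton X-100. Substrates 50 µM NADH and 30 µM ubiquinone-1, with 0.5 nM enzyme and selected inhibitor concentrations.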

Experiment [9] is described as follows: Inhibition of Plasmodium falciparum NDH2 N92R mutant expressed in Escherichia coli DH5alpha competent cells using NADH and ubiquinone-1 as substrate by spectrophotometric analysis. The method in brief: as §3
The nature of experiment [10]: Inhibition of Plasmodium falciparum NDH2 D171R mutant expressed in Escherichia coli DH5alpha competent cells using NADH and ubiquinone-1 as substrate by spectrophotometric analysis. The method in brief: as §3
Experiment [11] can be described thus: Inhibition of Plasmodium falciparum NDH2 Y475R mutant expressed in Escherichia coli DH5alpha competent cells using NADH and ubiquinone-1 as substrate by spectrophotometric analysis. Summed up:
as §3

A short description of experiment [12]: Inhibition of Plasmodium falciparum NDH2 S497R mutant expressed in Escherichia coli DH5alpha competent cells using NADH and ubiquinone-1 as substrate by spectrophotometric analysis. Summed up:
as §3

Experiment [13] is described as follows: Binding affinity to Plasmodium falciparum NDH2 expressed in Escherichia coli BL21 assessed as NADH Kd by SPR assay (reference value: 5.22 uM). (Surface plasmon resonance follows binding to a sensor surface in real time, without labels.)
Experiment [14] deals with Plasmodium falciparum. Briefly: Non-competitive inhibition of Plasmodium falciparum NDH2 expressed in Escherichia coli BL21 up to 50 nM by spectrophotometric analysis.
Experiment [15] concerns Plasmodium yoelii. The experiment can be described thus: Antimalarial activity against Plasmodium yoelii YM infected in BALB/c mouse assessed as time duration for parasite cure at 5 mg/kg, sc administered QD for 4 days starting at 2 hrs post infection by Giemsa-staining based microscopic analysis. The experiment is classed as functional. The method in brief:
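P. yoelii-infected mice, n=3 per group. Subcutaneous injection once daily for 4 days starting at 2 h post infection. Growth inhibition determined at 24 h post treatment by blood-smear microscopy. Cure time taken as the minimum period to cure all mice in the group.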

Experiment [16] has as its system Plasmodium yoelii. The experiment can be described thus: Antimalarial activity against Plasmodium yoelii YM infected in BALB/c mouse assessed as parasite growth inhibition at 10 mg/kg, sc administered QD for 4 days starting at 96 hrs post infection by Giemsa-staining based microscopic analysis. The experiment is classed as functional. Particulars: read-out: GI. The method in brief:
as §1

Experiment [17] has as its system Plasmodium yoelii. Briefly: Antimalarial activity against Plasmodium yoelii YM infected in BALB/c mouse assessed as time duration for parasite cure at 10 mg/kg, sc administered QD for 4 days starting at 96 hrs post infection by Giemsa-staining based microscopic analysis. Format: functional. The method in brief: as §1
Experiment [18] concerns Plasmodium yoelii. The experiment can be described thus: Antimalarial activity against Plasmodium yoelii YM infected in BALB/c mouse assessed as mouse survival at 10 mg/kg, sc administered QD for 4 days starting at 96 hrs post infection by Giemsa-staining based microscopic analysis. Format: functional. The method in brief: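 Mice inoculated with 1×106 P. yoelii parasites. Subcutaneous dosing for 4 days starting 96 h post infection, given once daily or twice daily 8 h apart. Parasitemia followed on Giemsa-stained blood smears. Survival recorded at 40 days post infection; groups of n=3. DMSO-only mice served as untreated controls.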

Experiment [19] relates to Plasmodium yoelii. Briefly: Antimalarial activity against Plasmodium yoelii YM infected in BALB/c mouse assessed as time duration for parasite cure at 10 mg/kg, sc administered BID for 4 days starting at 96 hrs post infection, 8 hrs apart by Giemsa-staining based microscopic analysis. The experiment is classed as functional. The method in brief:
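P. yoelii-infected mice, n=3 per group. Subcutaneous injection twice daily, 8 h apart, for 4 days starting at 96 h post infection. Growth inhibition read from blood smears at 24 h post treatment. Cure time taken as the minimum period to cure all mice in the group. DMSO controls included.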

Experiment [20] has as its system Plasmodium yoelii. Briefly: Antimalarial activity against Plasmodium yoelii YM infected in BALB/c mouse assessed as parasite cure level at 10 to 90 mg/kg, ip administered on days 1 post infection by Giemsa-stained microscopic analysis. Format: functional, organism-based. Summed up:
as §2

Experiment [21] concerns Plasmodium falciparum. Briefly: Synergistic antimalarial activity against Plasmodium falciparum in presence of quinine. Format: functional. Summed up:
(§4)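 In vitro drug interaction analyses with other antimalarials against P. falciparum. Experiments repeated three times; error bars s.e.m.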

Experiment [22] has as its system Plasmodium falciparum. Briefly: Synergistic antimalarial activity against Plasmodium falciparum in presence of dihydroartemisinin. The experiment is classed as functional. The method in brief: as §4
Experiment [23] has as its system Plasmodium falciparum. Briefly: Binding affinity to Plasmodium falciparum NDH2 expressed in Escherichia coli BL21 assessed as reduction in NADH Kd by SPR assay.
In experiment [24] the test system is Plasmodium falciparum. The experiment can be described thus: Synergistic antimalarial activity against Plasmodium falciparum in presence of chloroquine. Format: functional. Summed up: as §4

The compound `Cc1c(-c2ccc(Cc3ccc(SC(F)(F)F)cc3)cc2)[nH]c2cccc(F)c2c1=O` returned an EC50 with Plasmodium falciparum [1] of 0.0021 µM. The inhibition in vivo at 30 mg/kg in the experiment with Plasmodium yoelii [2] turned out to be 77.4%. Further, the Time in the experiment with Plasmodium yoelii [3] worked out at 18 days. For the same compound, in the experiment on Plasmodium yoelii [4], the result was inactive. Also, the result in the experiment with Plasmodium yoelii [5] was Active.
Regarding `Cc1c(-c2ccc(Cc3ccc(OC(F)(F)F)cc3)cc2)[nH]c2cccc(F)c2c1=O`, the outcome in the experiment with Plasmodium yoelii [6] and in the experiment on Plasmodium yoelii [20] was Active. The IC50 in experiment [7] is 0.123 µM; in experiment [8], 0.00373 µM; in [9], 0.0167 µM; in [10], 0.00974 µM; in experiment [11], 0.0317 µM; in experiment [12], 0.0171 µM. Further, the Kd in experiment [13] was 37.2 µM. In addition, in the experiment with Plasmodium falciparum [14], the inhibition entry is “Active”. Further, the midpoint of the response with Plasmodium falciparum [1], the EC50, lay at 0.00383 µM. For the same compound, the Time in the experiment on Plasmodium yoelii [15] came out at 28 days; in the experiment with Plasmodium yoelii [17], 17 days; in the experiment with Plasmodium yoelii [19], 16 days. Besides, the inhibition in vivo at 10 mg/kg in the experiment on Plasmodium yoelii [16] came out at 98.4%. Also, the survival at 10 mg/kg with Plasmodium yoelii [18] is 100%. In addition, the “fractional inhibitory concentration index (FICI)” value with Plasmodium falciparum [21] came to 2.33; in the experiment with Plasmodium falciparum [22] it was 0.56; in the experiment with Plasmodium falciparum [24], 1.52. Further, the fold change (FC) with Plasmodium falciparum [23] worked out at 7.
